Legend:
[1] = target: Histone deacetylase 1 (Homo sapiens, UniProt Q13547); experiment: Inhibition of recombinant full length HDAC1 (unknown origin) using Ac-peptide-AMC as substrate at 100 nM after 1 hr by fluorescence assay relative to control
How it was run: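 Full-length recombinant HDAC1 or HDAC6 was incubated with compound, trypsin and Ac-peptide-AMC substrate for 1 h at room temperature. Fluorescence was read at ex 355/em 460 nm. Inhibition was calculated against the DMSO vehicle control.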

[2] = test system: JeKo-1; experiment: Antiproliferative activity against human JeKo1 cells after 72 hrs by MTT assay; format: functional, cell-based; settings: JeKo-1, 72 h
[3] = target: T1, Protein deacetylase HDAC6 (Homo sapiens) (UniProt Q9UBN7); experiment: Inhibition of HDAC6 in human MM1S cells assessed as increase in alpha tubulin acetylation after 6 hrs by Western blot analysis; format: cell-based
T1 sequence (whole entry): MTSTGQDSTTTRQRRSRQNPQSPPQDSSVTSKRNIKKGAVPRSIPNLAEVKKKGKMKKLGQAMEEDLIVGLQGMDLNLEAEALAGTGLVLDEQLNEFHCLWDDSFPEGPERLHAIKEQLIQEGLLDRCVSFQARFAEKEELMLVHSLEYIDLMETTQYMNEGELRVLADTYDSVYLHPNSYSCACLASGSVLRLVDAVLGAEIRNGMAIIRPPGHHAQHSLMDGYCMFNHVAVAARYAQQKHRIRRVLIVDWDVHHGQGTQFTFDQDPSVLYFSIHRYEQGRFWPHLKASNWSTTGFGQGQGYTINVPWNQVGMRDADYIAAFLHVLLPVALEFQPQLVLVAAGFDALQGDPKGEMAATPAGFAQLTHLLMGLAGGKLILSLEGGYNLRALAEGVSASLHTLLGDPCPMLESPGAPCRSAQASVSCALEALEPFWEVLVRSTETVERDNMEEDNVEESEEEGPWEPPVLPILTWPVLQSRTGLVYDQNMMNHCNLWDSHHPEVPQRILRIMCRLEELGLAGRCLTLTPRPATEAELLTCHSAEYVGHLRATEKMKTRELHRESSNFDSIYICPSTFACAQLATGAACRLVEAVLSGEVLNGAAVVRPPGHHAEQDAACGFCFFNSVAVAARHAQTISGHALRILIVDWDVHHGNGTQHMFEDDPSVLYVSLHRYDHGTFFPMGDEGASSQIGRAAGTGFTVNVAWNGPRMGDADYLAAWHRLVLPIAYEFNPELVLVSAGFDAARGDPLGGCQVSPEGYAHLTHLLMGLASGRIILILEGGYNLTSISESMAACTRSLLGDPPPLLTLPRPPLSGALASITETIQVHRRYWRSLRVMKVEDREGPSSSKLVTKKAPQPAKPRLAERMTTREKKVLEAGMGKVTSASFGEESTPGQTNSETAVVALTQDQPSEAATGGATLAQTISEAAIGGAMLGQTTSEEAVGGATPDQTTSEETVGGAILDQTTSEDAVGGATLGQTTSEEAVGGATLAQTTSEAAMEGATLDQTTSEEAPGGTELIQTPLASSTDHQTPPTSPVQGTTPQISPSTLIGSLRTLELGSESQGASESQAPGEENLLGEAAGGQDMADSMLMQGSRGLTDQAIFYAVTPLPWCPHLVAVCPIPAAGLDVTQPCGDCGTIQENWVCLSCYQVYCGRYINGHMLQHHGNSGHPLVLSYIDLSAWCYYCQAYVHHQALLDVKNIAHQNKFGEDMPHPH

[4] = test system: JeKo-1; experiment: Induction of apoptosis in human JeKo1 cells assessed as late apoptotic cells at 10 nM after 48 hrs by annexin V-FITC/propidium iodide staining-based flow cytometric method (reference value: 3.07 %); format: functional
How it was run: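 Jeko-1 cells were grown in RPMI-1640 with 10% FBS at 37 °C under 5% CO2. They were exposed to 0, 10, 100 or 1000 nM for 48 h, then apoptosis induction was analysed.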

[5] = Clearance in Sprague-Dawley rat at 5 mg/kg, iv measured upto 24 hrs by LC-MS/MS analysis; format: ADME, organism-based; settings: in vivo
How it was run: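 SD rats (200-250 g), six per time point, given 5 mg/kg as a tail-vein bolus or orally. Blood was taken by cardiac puncture before dosing and at 5, 15, 30, 45 min and 1, 2, 4, 6, 8, 10, 12 and 24 h. Plasma was spun at 4000 g for 15 min at 4 °C and stored at -80 °C. Analysis was LC-MS/MS with multiple-reaction monitoring, followed by noncompartmental analysis.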

Sequence of Histone deacetylase 1 (Q13547 whole entry): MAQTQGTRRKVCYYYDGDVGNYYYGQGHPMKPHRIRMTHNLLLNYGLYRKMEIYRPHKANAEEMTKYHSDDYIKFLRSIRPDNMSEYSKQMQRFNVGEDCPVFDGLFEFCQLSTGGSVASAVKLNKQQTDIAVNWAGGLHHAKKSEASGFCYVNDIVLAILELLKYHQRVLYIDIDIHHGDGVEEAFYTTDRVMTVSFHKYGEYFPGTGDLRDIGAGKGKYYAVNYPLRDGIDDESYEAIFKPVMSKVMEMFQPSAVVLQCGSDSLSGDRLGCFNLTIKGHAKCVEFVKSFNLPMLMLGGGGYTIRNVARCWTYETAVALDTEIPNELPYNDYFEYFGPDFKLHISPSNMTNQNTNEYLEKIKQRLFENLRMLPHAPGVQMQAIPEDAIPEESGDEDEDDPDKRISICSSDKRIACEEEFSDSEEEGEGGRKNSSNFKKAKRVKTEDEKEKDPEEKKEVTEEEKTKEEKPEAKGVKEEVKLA

inhibition [1]: 96%
inhibition [3]: Dose-dependent effect
clearance [5]: 198 mL/min/kg
Structure (SMILES): Cc1ccc(CN2CCC(c3noc(CN(C)c4ncc(C(=O)NO)cn4)n3)CC2)cc1
IC50 [2]: 7.2 nM
Activity [4]: 2.24%
